Reference: ChEMBL document CHEMBL5046272, “Discovery of Potent, Selective, and In Vivo Efficacious AKT Kinase Protein Degraders via Structure-Activity Relationship Studies” (J Med Chem, 2022)
Calls of active or inactive are those of the source. The calls are words filed in the database; no cut-off is given here.

Tests used:
[1] = biological target: T1, von Hippel-Lindau disease tumor suppressor/AKT (Homo sapiens) (UniProt P31751+Q9Y243+P31749+P40337); test: Protac activity at VHL/AKT in human BT-474 cells assessed as reduction in total AKT protein level at 1 to 10 uM measured after 24 hrs by Western blot analysis; assay type: cell-based; settings: dose 1-10 µM
In short: (§1)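 BT474 cells treated 24 h at 1, 5 or 10 μM, alongside AZD5363 (1 μM) and the matching E3 ligand VHL-1 or pomalidomide (1 μM). Lysates in urea/SDS sample buffer were run on 4–12% Bis-Tris gels and blotted to PVDF. Blots probed for total AKT, P-AKT S473, P-PRAS40 T246 and P-S6 S240/244, with β-actin loading control and chemiluminescent detection.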

[2] = Protac activity at CRBN/AKT in human BT-474 cells assessed as reduction in AKT protein level at 1 to 10 uM measured after 24 hrs by Western blot analysis; settings: dose 1-10 µM
BT-474 = test: Inhibition of colony formation in human BT-474 cells at 0.1 to 10 uM incubated for 14 days by replacing culture medium for every 2 days by crystal violet staining based assay; assay type: functional, cell-based; settings: dose 0.1-10 µM, time 14.0 day
In short: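 BT474 cells cultured 14 days with compound. Medium plus compound was replaced every 2 days. Viable cells were then stained with 0.5% crystal violet.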

[3] = Protac activity at CRBN/AKT in human BT-474 cells assessed as reduction in AKT protein level at 10 uM measured after 24 hrs by Western blot analysis
[4] = Protac activity at CRBN/AKT in human BT-474 cells assessed as inhibition of downstream signalling by measuring reduction in PRAS40 phosphorylation at T246 residue at 1 to 10 uM measured after 24 hrs Western blot analysis; settings: dose 1-10 µM
MDA-MB-468 = test: Antiproliferative activity against human MDA-MB-468 cells assessed as cell growth by measured after 5 days by IncuCyte zoom live cell analysis; assay type: functional; settings: MDA-MB-468, 120 h, time 5 day
In short: (§2)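 Cells grown in DMEM with 10% FBS at 37 °C, 5% CO₂. Seeded at 1–3 × 10³ cells/well in triplicate with serial compound dilutions for 5 days. Growth was taken as confluence from IncuCyte phase-contrast images of live cells. Three independent experiments.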

PC-3 = test: Antiproliferative activity against human PC-3 cells assessed as inhibition of cell growth measured after 5 days by IncuCyte zoom live cell analysis; assay type: functional; settings: PC-3, 120 h, time 5 day; in short: as §2
[5] = biological target: T1, von Hippel-Lindau disease tumor suppressor/AKT (Homo sapiens); test: Protac activity at VHL/AKT in human BT-474 cells assessed as inhibition of downstream signalling by measuring reduction in PRAS40 phosphorylation at T246 residue at 5 uM measured after 24 hrs Western blot analysis; assay type: cell-based; in short: as §1
[6] = biological target: RAC-gamma serine/threonine-protein kinase (Homo sapiens, UniProt Q9Y243); test: Binding affinity to DNA-tagged AKT3 (unknown origin) assessed as dissociation constant by q-PCR based competitive binding assay
In short: (§3)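 KINOMEscan competition binding: DNA-tagged kinase competes between test compound and an immobilized active-site ligand, with bound kinase read by qPCR of the tag. Kd fitted from an 11-point threefold dilution series (top 30 μM) plus three DMSO control points, run in duplicate.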

[7] = biological target: RAC-alpha serine/threonine-protein kinase (Homo sapiens, UniProt P31749); test: Binding affinity to DNA-tagged AKT1 (unknown origin) assessed as dissociation constant by q-PCR based competitive binding assay; in short: as §3
Chain of RAC-alpha serine/threonine-protein kinase (P31749 whole entry): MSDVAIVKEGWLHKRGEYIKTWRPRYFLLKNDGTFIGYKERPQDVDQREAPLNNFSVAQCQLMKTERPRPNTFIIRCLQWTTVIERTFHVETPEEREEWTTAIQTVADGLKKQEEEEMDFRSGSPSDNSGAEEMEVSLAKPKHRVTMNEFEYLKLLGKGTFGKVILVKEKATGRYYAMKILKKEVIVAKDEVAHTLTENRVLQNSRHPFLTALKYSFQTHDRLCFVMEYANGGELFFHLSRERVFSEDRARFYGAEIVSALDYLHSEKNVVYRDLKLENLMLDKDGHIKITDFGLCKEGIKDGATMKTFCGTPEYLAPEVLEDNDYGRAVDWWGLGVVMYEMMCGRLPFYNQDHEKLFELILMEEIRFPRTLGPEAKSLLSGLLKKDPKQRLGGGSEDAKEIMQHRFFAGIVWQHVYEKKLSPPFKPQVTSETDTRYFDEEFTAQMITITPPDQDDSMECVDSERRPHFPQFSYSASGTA

Chain of RAC-gamma serine/threonine-protein kinase (Q9Y243 whole entry): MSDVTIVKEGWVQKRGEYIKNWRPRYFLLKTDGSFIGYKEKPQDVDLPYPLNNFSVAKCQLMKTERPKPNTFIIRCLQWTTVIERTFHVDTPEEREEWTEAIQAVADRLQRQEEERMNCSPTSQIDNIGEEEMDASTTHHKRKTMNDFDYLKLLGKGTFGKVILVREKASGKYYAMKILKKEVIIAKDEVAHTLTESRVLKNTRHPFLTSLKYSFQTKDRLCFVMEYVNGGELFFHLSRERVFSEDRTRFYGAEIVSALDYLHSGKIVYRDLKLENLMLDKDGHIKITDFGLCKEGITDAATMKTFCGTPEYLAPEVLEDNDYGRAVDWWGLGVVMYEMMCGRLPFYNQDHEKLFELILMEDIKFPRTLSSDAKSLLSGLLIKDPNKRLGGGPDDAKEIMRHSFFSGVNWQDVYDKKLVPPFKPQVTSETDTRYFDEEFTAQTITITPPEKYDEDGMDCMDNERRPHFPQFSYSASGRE

Cc1ncsc1-c1ccc(CNC(=O)[C@@H]2C[C@@H](O)CN2C(=O)[C@@H](NC(=O)CCCC(=O)N2CCN(CC[C@H](NC(=O)C3(N)CCN(c4ncnc5[nH]ccc45)CC3)c3ccc(Cl)cc3)CC2)C(C)(C)C)cc1
Activity [1]: inactive

Cc1ncsc1-c1ccc(CNC(=O)[C@@H]2C[C@@H](O)CN2C(=O)[C@@H](NC(=O)COCCOCCOCCOCCOCC(=O)N2CCN(CC[C@H](NC(=O)C3(N)CCN(c4ncnc5[nH]ccc45)CC3)c3ccc(Cl)cc3)CC2)C(C)(C)C)cc1
Activity [1]: inactive

Cc1ncsc1-c1ccc(CNC(=O)[C@@H]2C[C@@H](O)CN2C(=O)[C@@H](NC(=O)CCOCCOCCOCCC(=O)N2CCN(CC[C@H](NC(=O)C3(N)CCN(c4ncnc5[nH]ccc45)CC3)c3ccc(Cl)cc3)CC2)C(C)(C)C)cc1
Activity [1]: inactive

Cc1ncsc1-c1ccc(CNC(=O)[C@@H]2C[C@@H](O)CN2C(=O)[C@@H](NC(=O)COCCOCCOCC(=O)N2CCN(CC[C@H](NC(=O)C3(N)CCN(c4ncnc5[nH]ccc45)CC3)c3ccc(Cl)cc3)CC2)C(C)(C)C)cc1
Activity [1]: inactive

NC1(C(=O)N[C@@H](CCN2CCN(C(=O)CCCCCCCNc3cccc4c3C(=O)N(C3CCC(=O)NC3=O)C4=O)CC2)c2ccc(Cl)cc2)CCN(c2ncnc3[nH]ccc23)CC1 (stereo partly specified)
Activity [2]: inactive

NC1(C(=O)N[C@@H](CCN2CCN(C(=O)CCOCCOCCOCCOCCOCCCc3cccc4c3C(=O)N(C3CCC(=O)NC3=O)C4=O)CC2)c2ccc(Cl)cc2)CCN(c2ncnc3[nH]ccc23)CC1 (stereo partly specified)
inhibition (BT-474): inactive | Activity [3]: inactive

Cc1ncsc1-c1ccc([C@H](C)NC(=O)[C@@H]2C[C@@H](O)CN2C(=O)[C@@H](NC(=O)CCCCCCCCCC(=O)N2CCN(CC[C@H](NC(=O)C3(N)CCN(c4ncnc5[nH]ccc45)CC3)c3ccc(Cl)cc3)CC2)C(C)(C)C)cc1
inhibition (BT-474): Active

NC1(C(=O)N[C@@H](CCN2CCN(C(=O)CCOCCOCCOCCOCCOCCNc3cccc4c3CN(C3CCC(=O)NC3=O)C4=O)CC2)c2ccc(Cl)cc2)CCN(c2ncnc3[nH]ccc23)CC1 (stereo partly specified)
Activity [3]: inactive

Cc1ncsc1-c1ccc(CNC(=O)[C@@H]2C[C@@H](O)CN2C(=O)[C@@H](NC(=O)CCOCCOCCOCCOCCC(=O)N2CCN(CC[C@H](NC(=O)C3(N)CCN(c4ncnc5[nH]ccc45)CC3)c3ccc(Cl)cc3)CC2)C(C)(C)C)cc1
Activity [1]: inactive

Cc1ncsc1-c1ccc(CNC(=O)[C@@H]2C[C@@H](O)CN2C(=O)[C@@H](NC(=O)COCC(=O)N2CCN(CC[C@H](NC(=O)C3(N)CCN(c4ncnc5[nH]ccc45)CC3)c3ccc(Cl)cc3)CC2)C(C)(C)C)cc1
Activity [1]: Active

NC1(C(=O)N[C@@H](CCN2CCN(C(=O)CCCNc3cccc4c3C(=O)N(C3CCC(=O)NC3=O)C4=O)CC2)c2ccc(Cl)cc2)CCN(c2ncnc3[nH]ccc23)CC1 (stereo partly specified)
inhibition [4]: Active | Activity [2]: Active

Cc1ncsc1-c1ccc(CNC(=O)[C@@H]2C[C@@H](O)CN2C(=O)[C@@H](NC(=O)CCOCCOCCOCCOCCOCCC(=O)N2CCN(CC[C@H](NC(=O)C3(N)CCN(c4ncnc5[nH]ccc45)CC3)c3ccc(Cl)cc3)CC2)C(C)(C)C)cc1
Activity [1]: inactive

Cc1ncsc1-c1ccc(CNC(=O)[C@@H]2C[C@@H](O)CN2C(=O)[C@@H](NC(=O)CCC(=O)N2CCN(CC[C@H](NC(=O)C3(N)CCN(c4ncnc5[nH]ccc45)CC3)c3ccc(Cl)cc3)CC2)C(C)(C)C)cc1
Activity [1]: inactive

NC1(C(=O)N[C@@H](CCO)c2ccc(Cl)cc2)CCN(c2nc[nH]c3nccc2-3)CC1 [CAPIVASERTIB]
GI50 (MDA-MB-468): 3.8 µM | GI50 (PC-3): 6.5 µM

NC1(C(=O)N[C@@H](CCN2CCN(C(=O)CCCCCNc3cccc4c3C(=O)N(C3CCC(=O)NC3=O)C4=O)CC2)c2ccc(Cl)cc2)CCN(c2ncnc3[nH]ccc23)CC1 (stereo partly specified)
inhibition [4]: Active | Activity [2]: Active

Cc1ncsc1-c1ccc(CNC(=O)[C@@H]2C[C@@H](O)CN2C(=O)[C@@H](NC(=O)COCCOCC(=O)N2CCN(CC[C@H](NC(=O)C3(N)CCN(c4ncnc5[nH]ccc45)CC3)c3ccc(Cl)cc3)CC2)C(C)(C)C)cc1
Activity [1]: inactive

Cc1ncsc1-c1ccc(CNC(=O)[C@@H]2C[C@@H](O)CN2C(=O)[C@@H](NC(=O)CCCCC(=O)N2CCN(CC[C@H](NC(=O)C3(N)CCN(c4ncnc5[nH]ccc45)CC3)c3ccc(Cl)cc3)CC2)C(C)(C)C)cc1
inhibition [5]: inactive | Activity [1]: Active

NC1(C(=O)N[C@@H](CCN2CCN(C(=O)CCCCNc3cccc4c3C(=O)N(C3CCC(=O)NC3=O)C4=O)CC2)c2ccc(Cl)cc2)CCN(c2ncnc3[nH]ccc23)CC1 (stereo partly specified)
Activity [2]: Active

NC1(C(=O)N[C@@H](CCN2CCN(C(=O)CCOCCOCCOCCOCCOCCOc3cccc4c3C(=O)N(C3CCC(=O)NC3=O)C4=O)CC2)c2ccc(Cl)cc2)CCN(c2ncnc3[nH]ccc23)CC1 (stereo partly specified)
inhibition (BT-474): inactive | Activity [3]: inactive

Cc1ncsc1-c1ccc(CNC(=O)[C@@H]2C[C@@H](O)CN2C(=O)[C@@H](NC(=O)CCCCCC(=O)N2CCN(CC[C@H](NC(=O)C3(N)CCN(c4ncnc5[nH]ccc45)CC3)c3ccc(Cl)cc3)CC2)C(C)(C)C)cc1
inhibition [5]: inactive | Activity [1]: Active

NC1(C(=O)N[C@@H](CCN2CCN(C(=O)CCCCCCNc3cccc4c3C(=O)N(C3CCC(=O)NC3=O)C4=O)CC2)c2ccc(Cl)cc2)CCN(c2ncnc3[nH]ccc23)CC1 (stereo partly specified)
Activity [2]: inactive

CN1C(=O)CCC(N2C(=O)c3cccc(NCCOCCOCCOCCOCCOCCC(=O)N4CCN(CC[C@H](NC(=O)C5(N)CCN(c6ncnc7[nH]ccc67)CC5)c5ccc(Cl)cc5)CC4)c3C2=O)C1=O (stereo partly specified)
Kd [6]: 0.023 µM | Kd [7]: 0.0055 µM

Cc1ncsc1-c1ccc(CNC(=O)[C@@H]2C[C@@H](O)CN2C(=O)[C@@H](NC(=O)CCOCCOCCC(=O)N2CCN(CC[C@H](NC(=O)C3(N)CCN(c4ncnc5[nH]ccc45)CC3)c3ccc(Cl)cc3)CC2)C(C)(C)C)cc1
Activity [1]: inactive

Cc1ncsc1-c1ccc(CNC(=O)[C@@H]2C[C@@H](O)CN2C(=O)[C@@H](NC(=O)CCOCCC(=O)N2CCN(CC[C@H](NC(=O)C3(N)CCN(c4ncnc5[nH]ccc45)CC3)c3ccc(Cl)cc3)CC2)C(C)(C)C)cc1
Activity [1]: inactive

NC1(C(=O)N[C@@H](CCN2CCN(C(=O)CNc3cccc4c3C(=O)N(C3CCC(=O)NC3=O)C4=O)CC2)c2ccc(Cl)cc2)CCN(c2ncnc3[nH]ccc23)CC1 (stereo partly specified)
Activity [2]: inactive

Cc1ncsc1-c1ccc(CNC(=O)[C@@H]2C[C@@H](OCc3ccccc3)CN2C(=O)[C@@H](NC(=O)CCCCCCCCCCC(=O)N2CCN(CC[C@H](NC(=O)C3(N)CCN(c4ncnc5[nH]ccc45)CC3)c3ccc(Cl)cc3)CC2)C(C)(C)C)cc1
Kd [6]: 2.9 µM | Kd [7]: 0.15 µM

NC1(C(=O)N[C@@H](CCN2CCN(C(=O)CCNc3cccc4c3C(=O)N(C3CCC(=O)NC3=O)C4=O)CC2)c2ccc(Cl)cc2)CCN(c2ncnc3[nH]ccc23)CC1 (stereo partly specified)
Activity [2]: inactive

NC1(C(=O)N[C@@H](CCN2CCN(C(=O)CCOCCNc3cccc4c3C(=O)N(C3CCC(=O)NC3=O)C4=O)CC2)c2ccc(Cl)cc2)CCN(c2ncnc3[nH]ccc23)CC1 (stereo partly specified)
Activity [3]: Active

Cc1ncsc1-c1ccc(CNC(=O)[C@@H]2C[C@@H](O)CN2C(=O)[C@@H](NC(=O)CCCCCCCCCC(=O)N2CCN(CC[C@H](NC(=O)C3(N)CCN(c4ncnc5[nH]ccc45)CC3)c3ccc(Cl)cc3)CC2)C(C)(C)C)cc1
inhibition (BT-474): Active

NC1(C(=O)N[C@@H](CCN2CCN(C(=O)CCOCCOCCOCCOCCOCCNc3cccc4c3C(=O)N(C3CCC(=O)NC3=O)C4=O)CC2)c2ccc(Cl)cc2)CCN(c2ncnc3[nH]ccc23)CC1 (stereo partly specified)
GI50 (MDA-MB-468): 4.8 µM | GI50 (PC-3): 10.8 µM

Cc1ncsc1-c1ccc(CNC(=O)[C@@H]2C[C@@H](O)CN2C(=O)[C@@H](NC(=O)CCCCCCCCCCCC(=O)N2CCN(CC[C@H](NC(=O)C3(N)CCN(c4ncnc5[nH]ccc45)CC3)c3ccc(Cl)cc3)CC2)C(C)(C)C)cc1
inhibition (BT-474): Active
